Results taken from paper PMC9862713 (Bioorganic & Medicinal Chemistry, 2023).
Values after ≈ are worked out from the molar mass of the structure shown. “Also recorded” adds a separate entry of the source.

How the values were obtained:
HEK-293 = assay: MTT cell viability / cytotoxicity assay; type: cell-based, Human; conditions: 24 and 48 h, concentrations up to 100 µM
How it was run: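 HEK-293 cells kept in DMEM with 2 mM L-glutamine, 10% heat-inactivated FBS and 1% pen/strep at 37 °C, 5% CO2. Seeded at 10,000 cells/well; compound or DMSO vehicle (0.5% final) added 24 h later, 24 or 48 h exposure. MTT 0.5 mg/ml final for 2 h at 37 °C, ethanol solubilisation, A570 (ref 650 nm). Eight serial dilutions in triplicate, sigmoidal dose–response fit; mean ± SD, three independent experiments.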

[1] = Aqueous kinetic solubility in PBS pH 7.4; type: physicochemical; conditions: for solubility kinetic at 24 h: phosphate buffered saline (PBS), pH 7.4, Kinetic solubility Sk
SARS-CoV-2 RdRp = SARS-CoV-2 RdRp (Severe acute respiratory syndrome coronavirus 2, UniProt P0DTD1); assay: RdRp enzymatic assay; type: biochemical
[2] = PBS pH 7.4, 25 °C, 24 h, target 250 µM, 2.5 % DMSO

Row | Compound | Cytotoxicity on HEK-293 (HEK-293) | solubility kinetic at 24 h [1, 2] [µM] | other results
1 | CCCCOc1c(-c2ccc(O)c(O)c2)oc2cc(O)cc(O)c2c1=O [Compound 4] | no cytotoxicity effects; also recorded: did not appear to be cytotoxic | – | –
2 | O=c1c(OCCO)c(-c2ccc(O)c(O)c2)oc2cc(O)cc(O)c12 [Compound 5] | no cytotoxicity effects; also recorded: did not appear to be cytotoxic | – | –
3 | O=c1c(OCCCO)c(-c2ccc(O)c(O)c2)oc2cc(O)cc(O)c12 [Compound 6] | did not appear to be cytotoxic; also recorded: no cytotoxicity | – | Kinetic solubility Sk [1, 2]: 231 µM
4 | O=c1cc(Cc2ccc(O)c(O)c2)oc2cccc(O)c12 [Compound 7] | – | – | Improvement of kinetic solubility ([1]; compared to the hits (luteolin, quercetin)): 3 to 4 fold
5 | CC(c1ccc(O)c(O)c1)c1cc(=O)c2c(O)cccc2o1 (stereo not drawn) [Compound 8] | no cytotoxicity effects; also recorded: did not appear to be cytotoxic | – | –
6 | O=c1cc(C(CCCC(F)(F)F)c2ccc(O)c(O)c2)oc2cccc(O)c12 (stereo not drawn) [Compound 10] | – | – | IC50 against SARS-CoV-2 RdRp (SARS-CoV-2 RdRp; enzymatic assay, 37 °C, 60 min, duplicate): no inhibition
7 | O=c1cc(/C=C/c2ccc(O)c(O)c2)oc2cccc(O)c12 [Compound 12] | – | 1 (≈ 0.296 µg/mL) | –
8 | O=C(Oc1ccc(O)c(O)c1)c1cc(=O)c2c(O)cccc2o1 [Compound 14] | – | 1 (≈ 0.314 µg/mL) | Increase of activity (IC50 ratio) (SARS-CoV-2 RdRp; compared to 12 and 13): about 4 fold
9 | O=C(OCCc1ccc(O)c(O)c1)c1cc(=O)c2c(O)cccc2o1 [Compound 15] | – | – | Drop of potency (IC50 ratio) (SARS-CoV-2 RdRp; compared to the rigid ester 14): 22 fold
10 | O=C(NCCNC(=S)Nc1ccc(O)c(O)c1)c1cc(=O)c2c(O)cccc2o1 [Compound 17] | – | 1 (≈ 0.415 µg/mL) | –
